# Published values collected from several papers.
# Each line is one published result; the experiments were not run side by side.
# Target: Serine/threonine-protein kinase BRSK2 (BRSK2, Homo sapiens, UniProt Q8IWQ3)
# One construct used (Q8IWQ3 1-736): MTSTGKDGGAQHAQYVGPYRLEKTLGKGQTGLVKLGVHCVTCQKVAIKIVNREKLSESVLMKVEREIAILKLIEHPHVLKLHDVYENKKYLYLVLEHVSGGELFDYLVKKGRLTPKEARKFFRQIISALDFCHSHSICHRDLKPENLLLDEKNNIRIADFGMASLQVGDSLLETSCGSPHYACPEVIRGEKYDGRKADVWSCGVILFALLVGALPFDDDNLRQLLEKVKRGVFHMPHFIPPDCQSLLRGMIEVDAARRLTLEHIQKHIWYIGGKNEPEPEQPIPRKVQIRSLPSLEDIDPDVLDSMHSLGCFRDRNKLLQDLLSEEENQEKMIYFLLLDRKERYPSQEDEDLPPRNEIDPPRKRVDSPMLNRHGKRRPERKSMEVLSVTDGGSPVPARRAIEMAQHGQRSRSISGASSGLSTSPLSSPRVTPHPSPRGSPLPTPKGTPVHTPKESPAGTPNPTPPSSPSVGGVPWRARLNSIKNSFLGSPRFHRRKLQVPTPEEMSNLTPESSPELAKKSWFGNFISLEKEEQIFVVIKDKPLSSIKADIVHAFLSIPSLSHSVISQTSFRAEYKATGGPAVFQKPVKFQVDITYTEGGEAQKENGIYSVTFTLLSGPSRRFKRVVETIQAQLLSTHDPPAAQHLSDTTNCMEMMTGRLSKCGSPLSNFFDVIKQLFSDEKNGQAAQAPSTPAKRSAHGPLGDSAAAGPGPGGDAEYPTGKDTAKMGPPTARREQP
SMILES,assay,setting,remaining binding [%]
CN(C)c1ncc(F)c(-c2cnn3ncccc23)n1,binding,1 µM,100
CCCCN(CCCC)C(=O)CN1C[C@H](c2cc(OC)c3c(c2)OCO3)[C@@H](C(=O)O)[C@@H]1CC(C)(C)CCC,"cell-free assay, competition with immobilised ligand",1 µM,95.6
O=C(c1ccc(Nc2ncc(Cl)c(-c3ccc(Cl)s3)n2)cc1)N1CCC(N2CCCC2)CC1,"binding, competition with immobilised ligand",1 µM,58
CCN1CCN(Cc2ccc(C(=O)Nc3ccc(C)c(Oc4ccc5c(c4)CC(=O)N5)c3)cc2C(F)(F)F)CC1,"binding, competition with immobilised ligand",1 µM,100
O=C(Nc1cnc(Oc2ccc(F)cc2)nc1)N1CCc2ncccc2[C@@H]1c1ccc(F)cc1,"cell-free assay, competition with immobilised ligand",1 µM,89
COc1cnc(Nc2cccc(S(N)(=O)=O)c2)nc1N1CCN(c2ccccc2)C(=O)C1,"binding, competition with immobilised ligand",1 µM,100
Nc1ncc2c(n1)-c1c([nH]c3ccc(C#CC4CC4)cc13)CCCC2,"binding, competition with immobilised ligand",1 µM,93
COc1ncc2cc3ccccc3nc2c1C#N,"cell-free assay, competition with immobilised ligand",5 µM,74
COc1cc(-c2cn(C3CCc4ccccc4N(CC(F)(F)F)C3=O)nn2)ccc1-n1ccc(C)n1 (stereo not drawn),"cell-free assay, competition with immobilised ligand",1 µM,97
N[C@@H]1CCN(c2nccc(-c3cnn4ncccc34)n2)C1,binding,1 µM,100
C[C@@H](c1ccc(-n2cnc3c(N)ncnc32)cc1)N1CCc2nn(C)c(Cc3ccccc3)c2C1=O,"binding, competition with immobilised ligand",0.1 µM,90
F[C@@H]1CCN(c2nccc(-c3cnn4ncccc34)n2)C1,binding,1 µM,100
O=C(Nc1cccnn1)N1CC(C/C=C/c2cncc(Oc3ccc(C(F)(F)F)cn3)n2)C1,"cell-free assay, competition with immobilised ligand",1 µM,100
C[C@@H]1CCN(c2nccc(-c3cnn4ncccc34)n2)C1,binding,1 µM,91
O=C(NCC1CCOCC1)c1n[nH]cc1NC(=O)c1c(F)cccc1F,"binding, competition with immobilised ligand",1 µM,95
O=C(NS(=O)(=O)c1ccc(NCC2CCOCC2)c([N+](=O)[O-])c1)c1ccc(N2CCN(Cc3ccc(C(F)(F)F)cc3-c3ccc(Cl)cc3)CC2)cc1Oc1cnc2[nH]ccc2c1,"cell-free assay, competition with immobilised ligand",1 µM,87
Cc1cnc(Nc2ccc(C(=O)N3CCC(N4CCCC4)CC3)cc2)nc1-c1cc2ccccc2s1,"binding, competition with immobilised ligand",1 µM,42
COc1ccnn2ncc(-c3ccnc(N(C)C)n3)c12,binding,1 µM,76
O=C(NCCCN1CCOCC1)c1ccc(Nc2ncc(Cl)c(-c3ccc(Cl)s3)n2)cc1,"binding, competition with immobilised ligand",1 µM,45
CN(CCCC(F)(F)F)c1nccc(-c2cnn3ncccc23)n1,binding,1 µM,100
Nc1cnc(N2CCc3cc(S(=O)(=O)Nc4c(F)cc(Cl)cc4F)cc(N4CCCC4=O)c32)nc1,"cell-free assay, competition with immobilised ligand",1 µM,80
